# Screens (PubChem)
# OX1R antag-1: blocks the human orexin 1 receptor. O43613. OX1R-expressing cells, FRET antagonist read-out. inhibition, % at 6.6 µM. 330,000 tested, 1.8% active; in the data active means inhibition mostly above about 38%, no sharp cut-off; inactive means mostly below about 40%
# GPR7 antagonist: blocks human GPR7 receptor signaling. P48145. GPR7-expressing cells, fluorescence antagonist assay. inhibition, % at 4.4 µM. 290,000 tested, 1.1% active; in the data active means inhibition above about 16%, passing the limit was not always enough;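 further: cells stimulated with the agonist NPW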
# Target sequence (P48145 whole entry, looked up): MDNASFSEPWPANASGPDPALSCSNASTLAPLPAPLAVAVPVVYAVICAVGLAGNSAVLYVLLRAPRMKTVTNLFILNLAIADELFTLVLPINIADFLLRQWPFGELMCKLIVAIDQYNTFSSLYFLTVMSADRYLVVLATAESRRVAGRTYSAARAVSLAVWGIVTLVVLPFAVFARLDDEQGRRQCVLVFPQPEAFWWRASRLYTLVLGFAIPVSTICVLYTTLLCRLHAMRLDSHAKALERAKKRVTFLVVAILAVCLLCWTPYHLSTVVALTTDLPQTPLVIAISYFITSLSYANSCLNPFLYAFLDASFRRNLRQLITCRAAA
# OX1R antag-2: human HCRTR1 antagonism | inhibition, % at 5 µM | 330,000 tested, 0.43% active | CHO/OX1R cells, Fluo-8 calcium fluorescence, orexin A | AID 434989 | O43613;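 active means inhibition above its plate's threshold, mean inhibition of all tested compounds on the plate plus 3 SD, cut at about 37% in these data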
# PGE2 EP2 inh: inhibitors of human EP2 prostaglandin E2 receptor. C6 glioma cells expressing human EP2, cAMP TR-FRET; cells stimulated with saturating PGE2. P43116. 260,000 tested, 0.52% active. AID 1422. inhibition, % at 25 µM;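 active means percent inhibition above 40 after rounding to a whole number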;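 further: rat C6 glioma host cells with rolipram phosphodiesterase inhibitor present; the protocol text gives 20 µM as final concentration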
# EP2 mod: EP2 receptor (human) modulation. P43116. EP2-expressing cells, cAMP HTRF FRET, PGE2 co-stimulation. induction, % at 25 µM. 260,000 tested, 0.83% active. AID 940;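 active means compounds whose cAMP rise, as percent of the full-agonist control response, exceeds 60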;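 further: rat C6 glioma line stably carrying human EP2 under a CMV promoter; the protocol text gives 20 µM as final concentration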
# CHO parental Ca: signal in parental CHO cells, OX1R antagonist counter-screen; inhibition, % at 5.6 µM; 330,000 tested, 0.63% active; parental CHO-K1, ATP-induced calcium, Fluo-8 fluorescence;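 active means inhibition above that plate's mean sample inhibition plus 3 SD, cut at about 26% in these data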
#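 Material: Parental CHO cells | Reagent: ATP | Compound dosing: Single nominal dose of 5.6 µM per compound | Detection: Intracellular calcium via Fluo-8 no-wash fluorescent dye | Read-out: % inhibition of ATP-induced calcium mobilization | Benchmarks: Low control ATP plus DMSO, high control DMSO only | Replicates: Singlicate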
# Hits are given with their value; – = inactive; · = no result shown. Hits are enriched below; roughly 3.7% of the tested compounds scored in any of these assays.
SMILES,OX1R antag-1,GPR7 antagonist,OX1R antag-2,PGE2 EP2 inh,EP2 mod,CHO parental Ca
O=C(CN1C(=O)C(c2ccc(F)cc2)=NC12CCCC2)Nc1ccc(F)cc1,–,–,–,–,–,27
O=c1oc2ccc3ccccc3c2cc1-c1nnc(-c2ccncc2)o1,·,·,·,–,–,·
CN(C(=O)COC(=O)c1ccccc1NCc1ccco1)c1c(N)n(Cc2ccccc2)c(=O)[nH]c1=O,64,·,–,·,·,–
COC(=O)c1ccc(CSc2nnc(C)s2)cc1,–,–,–,–,·,–
N#CC1=C(N)Oc2cc(O)c(Cl)cc2C1c1ccccc1F (centres undefined),–,–,–,·,·,30.1
O=C(O)c1ccc(C(=O)c2ccc3c(c2)C(=O)N(CC2CCCO2)C3=O)cc1 (centres undefined),55.5,–,–,–,–,–
CC(=O)N1CCN(c2cc(N3CCc4ccccc4C3)c(F)cc2[N+](=O)[O-])CC1,–,–,–,–,–,–
O=C(CSc1nnc2scc(-c3ccccc3)n12)Nc1nsc(-c2ccc(Cl)cc2)n1,–,–,–,–,·,–
CCSc1cc(N2CCCC2)nc(-c2ccccc2)n1,–,–,–,–,64,–
COc1cccc(OCC(=O)Nc2cc(Cl)ccc2Oc2ccccc2)c1,–,–,–,–,–,39.6
Cn1cc([N+](=O)[O-])c(C(=O)N/N=C/c2ccncc2)n1,75.4,–,–,·,·,–
CCn1cc(/C=C(\NC(=O)c2ccccc2OC)C(=O)NCCCN2CCOCC2)c2ccccc21,–,–,–,·,·,–
CCOc1ccc(NC(=O)CCS(=O)(=O)c2ccc(Br)cc2)cc1,–,–,–,·,·,–
CSc1ccc(S(=O)(=O)NCC(=O)OCC(=O)NCCc2ccccc2)cc1[N+](=O)[O-],36.8,·,–,·,·,–
Cc1cc(C(=O)Nc2ccc(N3CCCC3)c(Cl)c2)ccc1[N+](=O)[O-],55.3,–,–,–,–,–
CC1CCc2nc(NC(=O)C3CC3)sc2C1 (centres undefined),–,–,–,–,–,–
CNc1nc(N/N=C/c2cc3c(cc2[N+](=O)[O-])OCO3)nc(Nc2ccccc2)n1,44,–,–,–,–,–
COC(=O)c1cc(C(=O)NNC(=O)c2ccc3c(c2)OCO3)cc([N+](=O)[O-])c1,54.2,·,–,·,·,–
CCOC(=O)n1ccc(C(=O)Nc2ccccc2F)n1,–,–,–,–,–,29
S=c1[nH]nc(CCc2nc3ccccc3[nH]2)n1-c1cccc(Cl)c1,–,–,–,–,–,–
Cc1cc(C(=O)CSc2nc3ccccc3[nH]2)c(C)n1CC1CCCO1 (centres undefined),54,27,59,–,–,85
Cc1sc2nc3ccc(N4CCCC4)nn3c(=O)c2c1C,48.4,–,–,–,–,–
N=C1/C(=C\c2coc3ccccc3c2=O)C(=O)N=C2SC=CN12,–,–,–,–,–,30
O=C(Cc1ccccc1)NNc1c2ccccc2nc2ccccc12,–,–,–,–,–,–
COc1ccccc1C1CC(c2ccc(C)cc2)Nc2ncnn21 (centres undefined),–,14,–,–,–,–
SMILES,OX1R antag-1,GPR7 antagonist,OX1R antag-2,PGE2 EP2 inh,EP2 mod,CHO parental Ca
CC(C)C(=O)N(c1cc2sc(=O)oc2c2ccccc12)S(=O)(=O)c1cccs1,–,–,67.7,–,–,87.2
Cc1ccc(NCc2nnc(SCC(=O)O)n2Cc2ccccc2)cc1Cl,–,–,–,–,–,–
O=C(C[n+]1cc(-c2ccccc2)n2c1CCCCC2)c1ccc(Cl)cc1,–,–,–,–,–,–
CC1(c2ccccc2)CC(C)(C)N2C(=O)C3(C(C#N)=C(N)Oc4cc(O)ccc43)c3cccc1c32 (centres undefined),–,–,–,–,62,–
COc1cccc(CNC(=O)CSc2ccc(-c3cccs3)nn2)c1,58.3,–,–,–,–,–
O=C(c1ccc2c3c(cccc13)C(=O)N(O)C2=O)N1CCCCC1,72,–,–,–,–,–
O=C(Nc1ccccc1)N1CCN(c2nc(-c3ccccc3)ns2)CC1,–,–,–,–,–,–
COC(=O)c1cc(C(=O)OCC(=O)NNC(=O)c2cccs2)cc([N+](=O)[O-])c1,59.9,·,–,·,·,–
CC(C)c1cc(-c2cc(C(=O)NCc3ccccc3)on2)nc(NCC2CC2)n1,–,·,62.1,–,–,44.2
CCn1c(C)nc2cc(C(=O)NNC(=S)Nc3ccc(Cl)cc3Cl)ccc21,–,–,–,–,–,–
